Values after ≈ are worked out from the molar mass of the structure shown.

Series [1] is described as follows: Solubility in PBS at pH 7.2. Type of series: physicochemical.
Series [2] can be described thus: Tmax in Wistar rat at 1 mg/kg, po. Type of series: ADME, organism-based. Set-up: dose 1 mg/kg, route oral. The following applies: in vivo. Put shortly:
(§1)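 Male Wistar rats given a single oral dose of 1 mg/kg as a suspension in 0.5% methylcellulose with 0.1% Tween 80. Plasma levels of sulfoxide prodrug and sulfone parent were followed over time. Cmax, tmax and AUC0-t are reported as means (n = 2–3) with SD.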

Series [3] concerns Rattus norvegicus. Description: Tmax for parent compound after prodrug dosing in Wistar rat at 1 mg/kg, po. Type of series: ADME, organism-based. Set-up: dose 1 mg/kg, route oral. As to conditions: in vivo. Put shortly:
as §1

For series [4], the system named is Liver microsomes. Briefly: Stability in rat liver microsomes. Type of series: ADME, Microsome. The procedure, abridged:
(§2)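 Compound at 5 µM was incubated with human or rat liver microsomes (1 mg/mL microsomal protein) for 30 min at 37 °C. Result is given as % metabolism.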
Background: Liver microsomes are a subcellular fraction often used to study metabolism.

The nature of series [5]: AUC(0-t) in Wistar rat at 1 mg/kg, po. The format is ADME, organism-based. Set-up: dose 1 mg/kg, route oral. As to conditions: plasma. Put shortly: as §1
Series [6] relates to Rattus norvegicus. Description: Inhibition of adjuvant-induced arthritis in Wistar rat at 1 mg/kg, po. Type of series: functional. The procedure, abridged:
(§3)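 Adjuvant-induced arthritis in male Wistar rats, therapeutic protocol. Compounds were given orally once daily for 7 days, starting on day 14 after arthritis induction. Paw edema was measured 24 h after the last dose and expressed as % inhibition.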

A short description of series [7]: Cmax in Wistar rat at 1 mg/kg, po. Type of series: ADME, organism-based. Set-up: dose 1 mg/kg, route oral. The following applies: in vivo. The procedure, abridged: as §1
Series [8] concerns Rattus norvegicus. Description: Inhibition of yeast-induced pyresis in Wistar rat at 3 mg/kg, po. Type of series: functional. Put shortly: (§4)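 Yeast-induced pyresis, an acute model run as a therapeutic protocol. Compounds were given as a single oral dose. Temperature was recorded at 1 h intervals from 1 to 5 h after dosing and expressed as % inhibition.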
In series [9] the test system is Liver microsomes. Description: Stability in human liver microsomes. Type of series: ADME, Microsome. Put shortly:
as §2

Series [10] deals with Rattus norvegicus. Description: Cmax for parent compound after prodrug dosing in Wistar rat at 1 mg/kg, po. Type of series: ADME, organism-based. Set-up: dose 1 mg/kg, route oral. As to conditions: in vivo. The procedure, abridged: as §1
The nature of series [11]: Solubility in SGF at pH 1.8. The format is physicochemical.
In series [12] the target is T1, Prostaglandin G/H synthase 2 (Homo sapiens, UniProt P35354).
T1 sequence (P35354 whole entry): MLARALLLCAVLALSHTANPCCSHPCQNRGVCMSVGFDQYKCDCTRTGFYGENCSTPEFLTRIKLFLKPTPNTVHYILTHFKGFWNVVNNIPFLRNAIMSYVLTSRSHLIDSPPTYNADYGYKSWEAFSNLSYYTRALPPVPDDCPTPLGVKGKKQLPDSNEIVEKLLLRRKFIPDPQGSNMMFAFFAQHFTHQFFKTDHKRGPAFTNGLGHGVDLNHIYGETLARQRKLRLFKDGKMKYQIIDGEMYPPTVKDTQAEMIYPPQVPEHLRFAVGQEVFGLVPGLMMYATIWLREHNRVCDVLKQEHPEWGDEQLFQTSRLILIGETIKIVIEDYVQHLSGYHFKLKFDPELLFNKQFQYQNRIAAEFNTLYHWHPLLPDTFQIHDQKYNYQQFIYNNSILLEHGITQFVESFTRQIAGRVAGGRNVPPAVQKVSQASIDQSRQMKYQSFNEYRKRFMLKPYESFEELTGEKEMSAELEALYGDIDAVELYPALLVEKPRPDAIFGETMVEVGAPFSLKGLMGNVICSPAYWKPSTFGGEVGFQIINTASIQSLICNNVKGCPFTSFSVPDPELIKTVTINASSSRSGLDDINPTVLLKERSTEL
Description: Inhibition of COX2 in human whole blood. The format is tissue-based.

Series [13] has as its system Rattus norvegicus. Description: AUC(0-t) for parent compound after prodrug dosing in Wistar rat at 1 mg/kg, po. As to conditions: in vivo. Set-up: dose 1 mg/kg, route oral. Type of series: ADME, organism-based, Plasma. Put shortly:
as §1

The target in series [14] is T2, Prostaglandin G/H synthase 2 (Homo sapiens) (UniProt P35354).
T2 sequence (whole entry): T1 sequence (P35354 whole entry)
Briefly: Inhibition of COX2 in human whole blood at 10 uM. Type of series: tissue-based.

For series [15], the system named is Rattus norvegicus. Description: Inhibition of yeast-induced pyresis in Wistar rat at 1 mg/kg, po. The format is functional. The procedure, abridged:
as §4

Series [16] has as its system Rattus norvegicus. Briefly: Inhibition of adjuvant-induced arthritis in Wistar rat at 0.3 mg/kg, po. The format is functional. Put shortly:
as §3

The solubility is the concentration that dissolves in the medium under given conditions. A higher solubility goes with a readily soluble substance. The term Tmax denotes the time from dosing to the highest level. In general, AUC(0-t) refers to the area under the concentration-time curve up to a stated or last time point. By inhibition in vivo is commonly meant the change of the read-out against control, counted positive when it falls. Broadly, the Cmax is the maximum level reached in the sampled fluid or tissue. By IC50 is commonly meant the concentration needed to halve the response being measured. As usually defined, the AUC is concentration integrated over time. With `Cc1ccc(-c2ncc(Cl)cc2-c2ccc([S+](C)[O-])cc2)cn1` (stereo not drawn), the solubility in series [1] and in series [11] was over 1000 µg/mL each time. Besides, the Tmax was 36 min in [2] and 18 min with Rattus norvegicus [3]. Moreover, the figures for the Stability in the series on Liver microsomes [4] and in the series with Liver microsomes [9] were 21% and 6%, respectively. This compound also yielded an AUC(0-t) in series [5] of 578 ng·h/mL. Besides, the inhibition in vivo at 1 mg/kg with Rattus norvegicus [6] was 67%. Moreover, the Cmax in series [7] was found to be 133 ng/mL; in the series with Rattus norvegicus [10], 254 ng/mL. Testing at 3 mg/kg in the series on Rattus norvegicus [8] gave an inhibition in vivo of 49%. For the same compound, in [12], the IC50 turned out to be 3.7 µM. The AUC with Rattus norvegicus [13] was determined as 803 ng·h/mL.

Broadly, the inhibition is the relative decrease from the control value, in per cent. Low readings indicate a response near the control, high ones a response far below the control. Consider `Cc1ccc(-c2ncc(Cl)cc2-c2ccc([S@@+](C)[O-])cc2)cn1`, for which, in series [14], the inhibition was 24.4%. In addition, the Stability is reported as 26% in the series with Liver microsomes [4] and 5% in the series on Liver microsomes [9].

For the compound `Cc1ccc(-c2ncc(Cl)cc2-c2ccc([S@+](C)[O-])cc2)cn1`, the results for the Stability with Liver microsomes [4] and with Liver microsomes [9] were 17% and 2%, respectively. The midpoint of inhibition in series [12], the IC50, lay at 3.5 µM.

For `C[S@+]([O-])c1ccc(C2=C(c3ccccc3)C(=O)OC2)cc1`, the Stability with Liver microsomes [4] was found to be 40%; with Liver microsomes [9] it was 4%.

As for `CS(=O)(=O)c1ccc(C2=C(c3ccccc3)C(=O)OC2)cc1` [ROFECOXIB], the solubility in [1] came to 15 µg/mL (≈ 47.7 µM); in series [11] it was 16 µg/mL (≈ 50.9 µM). The Tmax in series [2] was found to be 24 min. The Stability in the series with Liver microsomes [4] is 38%. This compound also showed an inhibition in vivo at 1 mg/kg in the series with Rattus norvegicus [15] of 48%. Further, the AUC(0-t) in [5] is 531 ng·h/mL. Moreover, the inhibition in vivo at 0.3 mg/kg in the series with Rattus norvegicus [16] is 41%. In addition, in [7], the Cmax came out at 237 ng/mL.

As for `Cc1ccc(-c2ncc(Cl)cc2-c2ccc(S(C)(=O)=O)cc2)cn1` [ETORICOXIB], the values for the solubility in series [1] and in series [11] were 104 µg/mL (≈ 290 µM) and over 1000 µg/mL, respectively. In [2], the Tmax turned out to be 18 min. The figures for the Stability with Liver microsomes [4] and with Liver microsomes [9] were 6% and 4%, respectively. This compound returned an AUC(0-t) in [5] of 1660 ng·h/mL. For the same compound, the inhibition in vivo at 1 mg/kg in the series with Rattus norvegicus [6] came to 60%. For the same compound, the Cmax in series [7] is 427 ng/mL. In the series on Rattus norvegicus [8], this compound came in with an inhibition in vivo at 3 mg/kg of 81%.

For `C[S@@+]([O-])c1ccc(C2=C(c3ccccc3)C(=O)OC2)cc1`, the values for the Stability with Liver microsomes [4] and in the series on Liver microsomes [9] were 49% and 1%, respectively.

`C[S+]([O-])c1ccc(C2=C(c3ccccc3)C(=O)OC2)cc1` (stereo not drawn): the solubility in series [1] is 537 µg/mL (≈ 1800 µM); in series [11], 717 µg/mL (≈ 2400 µM). Besides, the Tmax in series [2] stood at 18 min; with Rattus norvegicus [3], 24 min. Moreover, the Stability is reported as 35% in the series on Liver microsomes [4] and 5% with Liver microsomes [9]. The inhibition in vivo at 1 mg/kg with Rattus norvegicus [15] came out at 56%. Further, the AUC(0-t) in [5] is 318 ng·h/mL. Further, the inhibition in vivo at 0.3 mg/kg with Rattus norvegicus [16] turned out to be 72%. In addition, the Cmax in [7] was determined as 334 ng/mL; in the series with Rattus norvegicus [10] it was 468 ng/mL. In [12], the IC50 came out at 4.93 µM. In the series on Rattus norvegicus [13], the AUC turned out to be 979 ng·h/mL.

The values are drawn from ChEMBL document CHEMBL1148495, “Racemic and chiral sulfoxides as potential prodrugs of the COX-2 inhibitors Vioxx and Arcoxia” (Bioorg Med Chem Lett, 2006).
